The results in this text go back to ChEMBL document CHEMBL1121685, “Development of new mitomycin C and porfiromycin analogues” (J Med Chem, 1981).

Molecules are shown by their SMILES.

Data set [1] is filed under the species Mus musculus. The data set is described as follows: Half-wave potential produced by the compound at their optimal dose. Type of data set: functional. The arrangement: unit not given here.
Data set [2] has as its system Mus musculus. The data set is described as follows: Activity of compound dose of 0.5 mg/kg/day against Murine B-16 Melanocarcinoma in mice. In kind it is functional.
Data set [3] deals with Mus musculus. The data set is described as follows: Activity of compound dose of 4 mg/kg/day against Murine B-16 Melanocarcinoma in mice. Type of data set: functional.
The subject of data set [4] is Mus musculus. The data set is described as follows: Activity of compound dose of 16 mg/kg/day against Murine B-16 Melanocarcinoma in mice. In kind it is functional.
Data set [5] concerns Mus musculus. The data set is described as follows: Effect of compound on total white blood cell count in BDG1 male mice, after intraperitoneal administration at a dose of 25.6 mg/kg on day 7. Type of data set: functional. A digest of the protocol: (§1)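 Single ip dose given on day 0 to BDG1 male mice over a descending dose series. Total white blood cell count is expressed as % change from untreated control on days 3, 5 and 7. Significance is flagged at p ≤ 0.05 and p ≤ 0.01.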

Data set [6] has as its system Mus musculus. The data set is described as follows: Effect of compound on total white blood cell count in BDG1 male mice, after intraperitoneal administration at a dose of 51.2 mg/kg on day 5 (highest dose was twice the optimal dose). Type of data set: functional. Summed up: (§2)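 Single ip dose given on day 0 to BDG₁ male mice. Total white blood cell count measured on days 3, 5 and 7, expressed as % change from control. Highest dose was at the LD₅₀, or at twice the optimal dose where so footnoted. Significance reported at p ≤ 0.05 and p ≤ 0.01. D marks death of one or more mice.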

Data set [7] concerns Mus musculus. The data set is described as follows: Minimum effective dose that show activity against P-388 murine leukemia cells in CDF1 female mice, after intraperitoneal administration (optimal dose is 25.6 mg/kg). The following applies: P388, ip, read-out: MED. Type of data set: functional. A digest of the protocol: (§3)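 10⁶ P-388 ascites cells implanted ip in CDF₁ female mice. Six mice per dose, 10 saline-injected controls, and a concurrent mitomycin C reference group. %T/C = median survival time of treated/control × 100. MED is the lowest dose giving %T/C > 125. Therapeutic ratio = optimal dose/MED.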

The subject of data set [8] is Mus musculus. The data set is described as follows: Number of cured survivors, 45 days after administration of compound at a dose of 4 mg/kg/day in mice. In kind it is functional.
For data set [9], the system named is Mus musculus. The data set is described as follows: Effect of compound on total white blood cell count in BDG1 male mice, after intraperitoneal administration at a dose of 25.6 mg/kg on day 5. Type of data set: functional. A digest of the protocol: as §1
Data set [10] deals with Mus musculus. The data set is described as follows: Number of cured survivors, 45 days after administration of compound at a dose of 16 mg/kg/day in mice. Type of data set: functional.
For data set [11], the species on record is Mus musculus. The data set is described as follows: Degree of leukopenia produced by compound is assessed form Percent change in white cells on days 5. In kind it is functional. A digest of the protocol: (§4)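 BDG₁ male mice received a single ip dose on day 0. The dose series topped out at the LD₅₀ level, or at twice the optimal dose for some agents. Total white blood cell count was taken on days 3, 5 and 7 and expressed as % change from untreated controls. Significance was set at p ≤ 0.05 or p ≤ 0.01.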

Data set [12] has as its system Mus musculus. The data set is described as follows: Activity of compound dose of 8 mg/kg/day against Murine B-16 Melanocarcinoma in mice. In kind it is functional.
Data set [13] has as its system Mus musculus. The data set is described as follows: Antitumor activity against P-388 murine leukemia cells in CDF1 female mice after intraperitoneal administration at the specified optimal dose of 25.6 mg/kg. In kind it is functional.
Data set [14] is described as follows: Therapeutic ratio is expressed as ratio of optimal dose and minimum effective dose. The following applies: mouse; read-out: TR. Type of data set: ADME. A digest of the protocol:
as §3

The test system of data set [15] is Mus musculus. The data set is described as follows: Number of tumored survivors, 45 days after administration of compound at a dose of 16 mg/kg/day in mice. In kind it is functional.
Data set [16] relates to Mus musculus. The data set is described as follows: Effect of compound on total white blood cell count in BDG1 male mice, after intraperitoneal administration at a dose of 25.6 mg/kg on day 3. Type of data set: functional. Summed up:
as §1

In data set [17] the test system is Mus musculus. The data set is described as follows: Activity of compound dose of 1 mg/kg/day against Murine B-16 Melanocarcinoma in mice. In kind it is functional.
Data set [18] concerns Mus musculus. The data set is described as follows: Effect of compound on total white blood cell count in BDG1 male mice, after intraperitoneal administration at a dose of 51.2 mg/kg on day 3 (highest dose was twice the optimal dose). In kind it is functional. Summed up:
as §2

Data set [19] relates to Mus musculus. The data set is described as follows: Activity of compound dose of 2 mg/kg/day against Murine B-16 Melanocarcinoma in mice. In kind it is functional.
Data set [20] deals with Mus musculus. The data set is described as follows: Effect of compound on total white blood cell count in BDG1 male mice, after intraperitoneal administration at a dose of 12.57 mg/kg on day 7. In kind it is functional. A digest of the protocol:
as §4

Data set [21] deals with Mus musculus. The data set is described as follows: Minimum effective dose that show activity against P-388 murine leukemia cells in CDF1 female mice, after intraperitoneal administration (optimal dose is 12.8 mg/kg). In kind it is functional. The following applies: P388, ip, read-out: MED. A digest of the protocol: as §3
Data set [22] relates to Mus musculus. The data set is described as follows: Effect of compound on total white blood cell count in BDG1 male mice, after intraperitoneal administration at a dose of 17 mg/kg on day 7. Type of data set: functional. A digest of the protocol:
as §1

Data set [23] concerns Mus musculus. The data set is described as follows: Effect of compound on total white blood cell count in BDG1 male mice, after intraperitoneal administration at a dose of 17 mg/kg on day 3. In kind it is functional. A digest of the protocol: as §1
Data set [24] deals with Mus musculus. The data set is described as follows: Effect of compound on total white blood cell count in BDG1 male mice, after intraperitoneal administration at a dose of 9.56 mg/kg on day 3. Type of data set: functional. A digest of the protocol: as §2
The subject of data set [25] is Mus musculus. The data set is described as follows: Antitumor activity against P-388 murine leukemia cells in CDF1 female mice after intraperitoneal administration at the specified optimal dose of 12.8 mg/kg. Type of data set: functional.
Data set [26] concerns Mus musculus. The data set is described as follows: Effect of compound on total white blood cell count in BDG1 male mice, after intraperitoneal administration at a dose of 17 mg/kg on day 5. Type of data set: functional. Summed up: as §1
In data set [27] the test system is Mus musculus. The data set is described as follows: Effect of compound on total white blood cell count in BDG1 male mice, after intraperitoneal administration at a dose of 12.57 mg/kg on day 3. In kind it is functional. Summed up:
as §4

Data set [28] deals with Mus musculus. The data set is described as follows: Effect of compound on total white blood cell count in BDG1 male mice, after intraperitoneal administration at a dose of 12.57 mg/kg on day 5. In kind it is functional. Summed up:
as §4

Data set [29] deals with Mus musculus. The data set is described as follows: Effect of compound on total white blood cell count in BDG1 male mice, after intraperitoneal administration at a dose of 9.56 mg/kg on day 5. Type of data set: functional. Summed up:
as §2

Data set [30] relates to Mus musculus. The data set is described as follows: Effect of compound on total white blood cell count in BDG1 male mice, after intraperitoneal administration at a dose of 9.56 mg/kg on day 7. In kind it is functional. A digest of the protocol:
as §2

The term T/C denotes the ratio of treated to control. In data set [1], `C=C(C)CNC1=C(C)C(=O)C2=C(C1=O)[C@H](COC(N)=O)C1(OC)[C@@H]3N[C@@H]3CN21` (some centres not stated) came in with an E1/2 of -0.41. For the same compound, the T/C in data set [2] was 122%; in data set [3], 160%; in data set [4] it was 226%; in data set [12], 186%; in [13], 245%; in data set [17], 131%. In addition, the T/C in [19] was found to be 146%. Moreover, the Change in data set [5] is given as -34%; in [6] it was -25%; in [9], -68%; in data set [11], -59%; in [16], -60%; in data set [18], -60%. Further, the minimal effective dose in data set [7] worked out at 1.6 mg/kg. In addition, the Survivors was 1 in data set [8], 3 in data set [10] and 1 in [15]. Besides, the selectivity ratio in data set [14] was 16.

For the compound `C#CCNC1=C(C)C(=O)C2=C(C1=O)[C@H](COC(N)=O)C1(OC)[C@@H]3N[C@@H]3CN21` (some centres not stated), the Change in data set [20] was -52%; in data set [22], -73%; in data set [23], -80%; in [24], -59%; in data set [26], -75%; in data set [27], -68%. The Change in [28] is listed as -69%; in data set [29], -56%; in [30] it was -28%. Further, in [21], the minimal effective dose came to 0.2 mg/kg. For the same compound, the E1/2 in data set [1] is recorded as -0.41. Further, in [25], the T/C is 358%. Moreover, the selectivity ratio in data set [14] is 64.
